Compound activity (PubChem BioAssay)
The sample as a whole holds a higher share of hits than the screen did.
INS promoter act: TRM-6 insulin promoter activation | AID 1296 | activation, % at 2 µM | hit rate 0.81% among 130,000 | TRM-6 cells (human fetal islet line), insulin promoter eGFP reporter, imaging; plate-scaled: unstimulated 0, stimulated control 100;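 active = activation at 2 µM above a set limit, confirmed on inspection of the cell images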;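 also: share of cells whose green reporter signal exceeds an intensity cutoff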
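Assay system: TRM-6 human fetal islet cells, insulin promoter–eGFP reporter; Also added: 0.75 µM tamoxifen as reporter inducer; Schedule: 15 h tamoxifen pre-treatment, 48 h compound treatment at 37 °C; Signal: fixed-cell fluorescence microscopy, eGFP plus Hoechst; Read-out: percent activation from GFP-positive cell fraction; Control set: stimulated and unstimulated wells.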
A number is an active result; . = inactive; [ ] = remark or other dose.

SMILES	INS promoter act
O=[N+]([O-])c1ccc(-c2ccc(/C=N/Nc3nc(N4CCCCC4)nc(N4CCCCC4)n3)o2)cc1	614
c1ccc(CC(Nc2ccccn2)c2ccccc2)cc1 (configuration not stated)	.
Cc1ccc(NC(=O)c2ccncc2)cc1[N+](=O)[O-]	.
CCN1CCN(S(=O)(=O)c2ccc(Br)s2)CC1	.
CC(=O)c1ccccc1OCCn1nnc(-c2ccc(C)cc2)n1	.
O=C(N1CCOCC1)C1(c2ccccc2)CCCCC1	.
Cn1c(C(=O)OC(C(=O)NCc2ccco2)c2ccncc2)cc2sccc21 (configuration not stated)	633.3
O=C(Nc1cccc(F)c1)NC1(C(=O)N2CCN3CCCC3C2)CCCCC1 (configuration not stated)	.
CC(=O)c1cnc2c(-c3ccc(Cl)cc3)cnn2c1C	585
Cc1ccc(NC(=O)/C=C/c2ccc([N+](=O)[O-])s2)cc1	270.4
O=C(O)c1ccc(NC(=O)C2(c3ccccc3)CCOCC2)cc1	494
Cc1ccccc1C(=O)O/N=C(\N)c1ccncc1	508.3
CN(C(=S)NC(=O)c1ccccc1Br)C1CCCCC1	223
COc1ccccc1-c1c(C#N)c(N)nc2c1CCc1ccccc1-2	.
CCCc1ccc(C(C)NC(=O)c2cnccn2)cc1 (configuration not stated)	.
CC1CN(C(=O)C2CCCC2)C(C)CN1C(=O)C1CCCC1 (configuration not stated)	.
COc1ccc(N2CCN(CC(=O)Nc3cccc(S(=O)(=O)N4CCOCC4)c3)CC2)cc1	.
O=c1oc(-c2ccccc2NS(=O)(=O)c2ccc3ccccc3c2)nc2ccccc12	.
CC1(C(=O)NC(=S)N(CCC#N)Cc2cccnc2)CC1(Cl)Cl (configuration not stated)	.
C=CCN1C(=O)/C(=C\C=C2\N(C)c3ccccc3C2(C)C)SC1=S	614.3[fluoresces]
CC(NC(=O)C(=O)N/N=C/c1ccccc1)c1ccccc1 (configuration not stated)	.
COc1ccc(-c2nnc(SCC(=O)Nc3ccccc3OC)o2)cc1	.
COc1ccc(/C=C/c2ccncc2)cc1	.
Cc1ccc(/C=N/N2C(=O)c3ccccc3NC2c2ccc(C)cc2)cc1 (configuration not stated)	.
O=C(CCCCCN1C(=O)c2ccccc2C1=O)Nc1ccc2c(c1)OCCO2	.
SMILES	INS promoter act
C=CCN(c1ccc(C(=O)NCCc2ccccc2)cc1)S(C)(=O)=O	.
COc1cccc(SCc2noc(C(=O)NCC3CCCO3)c2C(=O)O)c1 (configuration not stated)	.
C=CCn1c(SCCOc2ccc(OC)cc2)nnc1C(C)NC(=O)c1ccc(OC)cc1 (configuration not stated)	.
O=C(CNS(=O)(=O)c1ccc(C(=O)N2CCCCC2)cc1)N1CCCCC1	.
CCNCc1ccccc1OCc1ccccc1	.
CCOC(=O)c1cc(C(C)(C)C)oc1CN	.
COc1ccc(C)cc1NC(=O)CSc1nnc(COc2ccc(Cl)cc2)n1Cc1ccco1	141.7
COC(=O)C1CCCN1C(=O)COc1ccc(Br)cc1Cl (configuration not stated)	438.5
CCOC(=O)N1CCN(CC(=O)N2c3ccccc3CC2C)CC1 (configuration not stated)	.
CC(C)(C)NC(=O)COC(=O)c1cncc(Br)c1	.
O=C(c1ccc(Br)o1)N1CCN(c2ncccn2)CC1	.
CCN1CCN(C2=CC3=CC(=C(C#N)C#N)CCC3CC2)CC1 (configuration not stated)	614[fluoresces]
Cc1cccc(N2C(=O)NC3(CCCCC3)C2=O)c1	78
Cc1nn(C)c(C)c1CNC(=O)c1cc2n(n1)C(C(F)(F)F)CC(c1cccs1)N2 (configuration not stated)	.
O=[N+]([O-])c1cc(C(F)(F)F)ccc1N1CCN(S(=O)(=O)c2ccc3ccccc3c2)CC1	.
Cc1c(C(=O)Oc2cccc3ccccc23)cnn1-c1ccccc1	.
COc1ccc(NC(=O)CSc2nncn2C)cc1OC	.
Cc1ccc(C(=O)NCCSC(C)(C)C)cc1[N+](=O)[O-]	.
O=C(Nc1cc(N2CCOCC2)ncn1)NC1(C(F)(F)F)Oc2ccccc2O1	.
Cc1cc(C(F)(F)F)nc(SCC(=O)NC2CC3CCC2C3)n1 (configuration not stated)	431
O=c1ccc(-c2ccc([N+](=O)[O-])cc2)nn1-c1ccccc1	.
Cc1c(NC(=O)c2ccccc2)c(=O)n(-c2ccccc2)n1C	.
O=C(COC(=O)CNC(=O)c1ccc(Cl)cc1)Nc1ccc(Cl)cc1C(F)(F)F	.
Nc1nc2c(c(=O)[nH]1)C(c1cccc3ccccc13)C1=C(N2)c2ccccc2C1=O (configuration not stated)	.
CC(C)C[C@@H]1NC(=O)[C@H](Cc2ccc(O)cc2)NC(=O)c2cc([N+](=O)[O-])cc(I)c2NCCC[C@@H](C(N)=O)NC1=O	.
SMILES	INS promoter act
COc1ccc(Cn2nnc3c(=O)[nH]c(C(=O)NCCc4ccc(F)cc4)nc32)cc1OC	.
CN1/C(=C\C(=O)COC(=O)c2ccc(O)c(O)c2)C(C)(C)c2ccccc21	.
C=CCc1ccc(OCCCCN2CC(C)CC(C)C2)c(OC)c1 (configuration not stated)	.
CCOC(=O)c1c(NC(=S)Nc2ccc(Cl)cc2)sc2c1CCN(C)C2	.
N#C/C(=C/c1ccc(N2CCCCC2)o1)C(=O)Nc1ccc(Cl)cc1	270.4
CN1CCN(c2ncccc2S(=O)(=O)N2CCCCC2)CC1	.
Cc1c(C(=O)OC(C)C)sc(NC(=O)C2CCCO2)c1C(=O)OC(C)C (configuration not stated)	.
Cc1ccc(C(=O)Nc2nc(=O)n(C(=O)c3ccccc3Cl)s2)cc1	84
CC1(C)C(=O)NCCN1C(=O)CCC(=O)O	.
O=C1CN(Cc2ccccc2)C(=NCc2ccco2)S1	.
COc1cc(OC)cc(-c2nnc(SCC(=O)Nc3cc(C)on3)o2)c1	113
Cc1cccc(NC(=S)N(Cc2cccs2)Cc2cc3cc(C)ccc3[nH]c2=O)c1	.
Cc1cc(S(=O)(=O)Nc2ccc(F)cc2)c(C)s1	.
CC(OC(=O)c1cc2sccc2n1C)C(=O)NCCc1ccccc1 (configuration not stated)	.
CCc1ccc(N2C(=O)CC(N3CCC(C(=O)OC)CC3)C2=O)cc1 (configuration not stated)	542.9
O=C(c1ccco1)N(CCC(c1ccccc1)c1ccco1)Cc1ccccc1 (configuration not stated)	.
Cc1ccc(Oc2ncccc2/C=N/OCc2ccc(Cl)c(Cl)c2)cc1	.
CCNCc1nc2cc(Cl)ccc2c(=O)[nH]1	.
COc1ccc(N(CC(=O)Nc2ccc(S(=O)(=O)N3CCCCC3)cc2)S(C)(=O)=O)cc1OC	.
Cc1cc(C)n(CC(=O)n2c3ccccc3c3ccccc32)n1	.
Cc1ccccc1N1CCN(C(=O)CN2C(=O)c3ccccc3C2=O)CC1	.
O=S(=O)(c1ccccc1)N1CCN=C1SCc1ccccc1	.
CCN1CCN(C(=O)c2ccccc2N(Cc2ccccc2)S(=O)(=O)c2ccc(C)cc2)CC1	.
CCc1cccc(NC(=O)C2CCCC2)c1	.
Cc1nn2c(-c3ccccc3)nnc2c2ccccc12	450
Cc1cc(C(F)(F)F)nc(SCC(=O)Nc2ccccc2)n1	.
O=C(c1cn(-c2ccccc2)nc1-c1cccs1)N1CCN(c2ccc(F)cc2)CC1	.
